Results: ChEMBL document CHEMBL5036371, “Steroid-Quinoline Hybrids for Disruption and Reversion of Protein Aggregation Processes” (ACS Med Chem Lett, 2022)
Calls of active or inactive are those of the source. No cut-off for these calls is given here.

Key:
[1] = molecular target: Heat shock protein beta-1 (Homo sapiens) (UniProt P04792); assay: Aggregation in human HeLa cells expressing HSP27:GFP protein sensor assessed as number of HSP27:GFP foci per cell at 5 uM incubated for 48 hr by green fluorescent protein based confocal microscopy (rvb = 0.71)
Heat shock protein beta-1 (Homo sapiens), sequence (P04792 whole entry): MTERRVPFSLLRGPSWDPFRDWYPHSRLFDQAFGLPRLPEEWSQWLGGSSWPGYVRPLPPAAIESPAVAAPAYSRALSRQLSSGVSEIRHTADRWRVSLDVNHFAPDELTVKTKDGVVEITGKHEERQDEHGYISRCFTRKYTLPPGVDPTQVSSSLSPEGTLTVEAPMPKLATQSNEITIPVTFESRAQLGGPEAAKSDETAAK
Summary of the method: (§1)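 HeLa cells stably expressing the HSP27:GFP aggregation sensor were exposed to 5 μM nilotinib for 48 h in 0.5% EtOH vehicle. Sensor relocalization to foci was imaged by fluorescence microscopy, and green foci number and average area per cell were scored. Data are mean ± SD, n = 4–10, about 4700 cells per condition, compared by unpaired Student's t test.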

[2] = molecular target: Heat shock protein beta-1 (Homo sapiens) (UniProt P04792); assay: Aggregation in human HeLa cells expressing HSP27:GFP protein in sensor assessed as HSP27:GFP foci area per cell at 5 uM incubated for 48 hrs by green fluorescent protein based confocal microscopy (rvb = 0.6); summary of the method: as §1
[3] = molecular target: Amyloid-beta precursor protein (Homo sapiens) (UniProt P05067); assay: Disaggregation of aggregated human amyloid beta (1 to 42) preformed fibrils in human SH-SY5Y cells assessed as decrease the number of foci to basal levels at 50 uM for 12 hrs by confocal microscopy relative to control; type: cell-based
Amyloid-beta precursor protein (Homo sapiens), sequence (P05067 whole entry): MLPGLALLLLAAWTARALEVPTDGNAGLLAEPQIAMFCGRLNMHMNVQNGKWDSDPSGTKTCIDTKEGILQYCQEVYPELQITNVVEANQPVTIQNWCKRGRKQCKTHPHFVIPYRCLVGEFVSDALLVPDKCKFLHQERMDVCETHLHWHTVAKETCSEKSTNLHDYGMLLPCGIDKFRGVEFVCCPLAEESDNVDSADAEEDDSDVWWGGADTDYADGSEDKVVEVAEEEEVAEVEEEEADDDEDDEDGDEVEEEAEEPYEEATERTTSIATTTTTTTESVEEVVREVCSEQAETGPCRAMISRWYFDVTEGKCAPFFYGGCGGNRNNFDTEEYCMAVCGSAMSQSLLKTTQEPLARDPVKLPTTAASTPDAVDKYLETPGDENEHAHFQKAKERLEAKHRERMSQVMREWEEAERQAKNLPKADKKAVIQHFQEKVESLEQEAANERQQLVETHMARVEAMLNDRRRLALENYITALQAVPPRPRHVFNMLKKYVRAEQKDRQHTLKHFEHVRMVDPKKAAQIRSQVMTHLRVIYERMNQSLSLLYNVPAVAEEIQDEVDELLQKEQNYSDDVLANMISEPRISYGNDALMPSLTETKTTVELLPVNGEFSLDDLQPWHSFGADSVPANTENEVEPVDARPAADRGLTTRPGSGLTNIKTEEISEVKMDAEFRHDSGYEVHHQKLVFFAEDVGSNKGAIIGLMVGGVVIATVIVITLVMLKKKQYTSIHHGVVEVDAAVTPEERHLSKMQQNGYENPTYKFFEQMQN
Summary of the method: (§2)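 SH-SY5Y cells were loaded for 16 h with preaggregated synthetic Aβ1–42, then given compound at 50 μM for a further 12 h in 0.5% EtOH vehicle. Cells were fixed, stained with Proteostat and imaged by confocal microscopy. Number and average area of aggregate foci per cell were scored over 10–20 fields, n = 2, about 370 cells per condition. Data are mean ± SD, unpaired t test.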

HeLa = assay: Cytotoxicity against human HeLa cells assessed as reduction in cell viability at 0.1 to 100 uM incubated for 24 to 48 hrs by Alamar blue colorimetric assay; type: cell-based; conditions: dose lower 0.1 µM, time lower 24 hrs, dose upper 100 µM, time upper 48 hrs
Summary of the method: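 Resazurin (alamarBlue) metabolic viability read-out in HeLa cells exposed for 24 and 48 h to 0.1, 1, 10, 50 and 100 μM compound.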

[4] = molecular target: Amyloid-beta precursor protein (Homo sapiens) (UniProt P05067); assay: Inhibition of amyloid beta (1 to 42) (unknown origin) aggregation assessed as reduction in fluorescence intensity at 20 uM measured upto 30 h by thioflavin-T fluorescence assay
Summary of the method: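 Aβ1–42 peptide (10 μM) fibrillation with 20 μM compound was followed over time by thioflavin-T fluorescence, with quercetin as positive control. Inhibition was judged from reduction of final fluorescence intensity.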

[5] = molecular target: Heat shock protein beta-1 (Homo sapiens) (UniProt P04792); assay: Disaggregation of protein aggregates in human HeLa cells expressing HSP27:GFP assessed as number of HSP27:GFP foci per cell at 50 uM for 12 hr in presence of nilotinib by green fluorescent protein based confocal microscopy (rvb = 0.71)
Summary of the method: (§3)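 Sensor HeLa cells (HSP27:GFP) were kept for 48 h with 5 μM nilotinib, and 50 μM compound was co-added for the final 12 h in 0.5% EtOH vehicle. Green foci per cell (count and mean area) were quantified by fluorescence microscopy. Data are mean ± SD, n = 4–10, about 4700 cells per condition. Comparison was against nilotinib alone by unpaired t test.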

[6] = molecular target: Heat shock protein beta-1 (Homo sapiens) (UniProt P04792); assay: Disaggregation of protein aggregates in human HeLa cells expressing HSP27:GFP assessed as HSP27:GFP foci area per cell cell at 50 uM for 12 hr in presence of nilotinib by green fluorescent protein based confocal microscopy (rvb = 0.71); summary of the method: as §3
[7] = molecular target: Amyloid-beta precursor protein (Homo sapiens) (UniProt P05067); assay: Disaggregation of aggregated huamn amyloid beta (1 to 42) fibrils in human SH-SY5Y cells assessed as decrease the area of foci to basal levels at 50 uM for 12 hour by confocal microscopy relative to control; type: cell-based; summary of the method: as §2

Row | Activity [1] | Activity [2] [um2] | Activity [3] | inhibition [4] | Activity [5] [%] | Activity [6] [%] | Activity [7] | SMILES | Activity (HeLa)
1 | 3.96 | 7.5 | – | – | – | – | – | Cc1cn(-c2cc(NC(=O)c3ccc(C)c(Nc4nccc(-c5cccnc5)n4)c3)cc(C(F)(F)F)c2)cn1 | –
2 | – | – | Active | Active | 50 | 50 | inactive | CC(C)CCC[C@@H](C)[C@H]1CC[C@H]2[C@@H]3CC=C4c5c(nc6ccc(Cl)cc6c5-c5ccccc5Cl)CC[C@]4(C)[C@H]3CC[C@]12C | Non-Toxic
3 | – | – | Active | Active | 50 | 50 | inactive | Cc1c2c(nc3ccccc13)CC[C@@]1(C)C2=CC[C@H]2[C@@H]3CC[C@H]([C@H](C)CCCC(C)C)[C@@]3(C)CC[C@@H]21 | Non-Toxic
4 | – | – | inactive | inactive | 50 | 50 | Active | CC(C)CCC[C@@H](C)[C@H]1CC[C@H]2[C@@H]3CC=C4c5c(nc6ccc(Cl)cc6c5-c5ccccc5)CC[C@]4(C)[C@H]3CC[C@]12C | Non-Toxic
5 | – | – | Active | inactive | 50 | 50 | inactive | CC(C)CCC[C@@H](C)[C@H]1CC[C@H]2[C@@H]3CC=C4c5c(nc6ccccc6c5-c5ccccc5)CC[C@]4(C)[C@H]3CC[C@]12C | Non-Toxic
